The values that follow come from PubChem BioAssay.

Test [1] in a line: reducers of endogenous Her2 protein level, primary screen, SKBR3 breast tumor cells, AlphaScreen, ATP viability (AID 461;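 active = Her2 level under about 52% in both replicate screens, with viability over 70% of control, limit read from the data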;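 as to Her2 level: lower value means less Her2 protein in the cells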;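 as to viability: percent of carrier control wells set as 100% viability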). The settings on record: 18-24 h, measured here: SKBR3 viability, ATP luminescence, at 10 µM. (Bead proximity is the source of the signal in Alpha formats.)
Test [2] addresses Receptor tyrosine-protein kinase erbB-2 (Homo sapiens) (UniProt P04626). The description is as above. The settings on record: 18-24 h, at 10 µM, stronger effect = lower value.
The nature of test [3]: SK-BR-3 cell growth inhibitors, pilot screen, 24 h, human (AID 572;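 active = viability at or below 10% of carrier control in both of two separate runs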;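 also: compound exposure lasted between 18 and 24 h rather than exactly 24 h; 100% = carrier-treated control wells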). The settings on record: SK-BR-3 viability, CellTiter-Glo luminescence, at 10 µM, stronger effect = lower value.
Test [4] can be described thus: HUVEC growth inhibition – cell-based, human, primary screen (AID 575;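 active = viability at or below 30% in both replicate assays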;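 also: 100% = median of untreated cell wells with 0.1% DMSO on each plate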). The settings on record: HUVEC proliferation, CellTiter-Glo luminescence, 72 h; at 10 µM; stronger effect = lower value. A digest of the protocol:
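system = HUVEC primary cells | amount = 1250 cells/well | buffer or medium = supplemented EBM, 2% fetal bovine serum | dosing = single-point 10 µM, DMSO 0.1% final | times = 72 h compound incubation | detection = CTG luminescence | read-out = % viability relative to median vehicle-well signal on each plate | control set = vehicle and MePR control wells | format = collagen-coated 384-well format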

Test [5] is described as follows: growth inhibitors of H69AR lung tumor, primary screen, human, duplicate replicates (AID 580;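 active = viability at or under a set limit in both replicates, limit being median viability minus 3 SD, cut at about 48% in these data, passing the limit was not always enough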;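 also: 100% = mean luminescence of untreated wells and 0% = no signal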). The settings on record: H69AR lung tumor cells viability, ATP luminescence, 72 h; at 10 µM; stronger effect = lower value.
The nature of test [6]: reversal of MRP1-mediated doxorubicin resistance, pilot screen, H69AR cells, doxorubicin co-treatment (AID 601;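 active = viability loss from added drug above about 55%, and viability with drug at most 40%, in both replicates, limit read from the data, passing the limit was not always enough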). The settings on record: CellTiter-Glo, 72 h, at 10 µM; for differential viability (reversal): stronger effect = higher value. (In general: In ATP-based viability assays light output follows the ATP content of the culture.)
Test [7] is described as follows: 384-well plate pilot, post-Golgi transport modulator project, inhibition of yeast transport mutant growth (AID 636; in the data active = inhibition above about 31%). The settings on record: absorbance 615 nm, about 18 h, stronger effect = higher value.
A short description of test [8]: growth suppression of yeast trafficking mutant, preliminary HTS, modulators of trafficking downstream of Golgi apparatus project, 1536-format plate, OD 615 nm (AID 637). The settings on record: yeast transport mutant growth, absorbance 615 nm, 18 h; stronger effect = higher value.
[9] abbreviates: H69AR cells + 2 uM doxorubicin, measured here: viability with 2 uM doxorubicin, stronger effect = lower value.
Where [10] appears, read: H69AR cells, compound alone cytotoxicity.

Activity calls are given as the source filed them. Rule as the data show it, unless noted: active = inhibition above about 30%; inactive = the rest.

Chain of Receptor tyrosine-protein kinase erbB-2 (Homo sapiens) (P04626 whole entry, looked up): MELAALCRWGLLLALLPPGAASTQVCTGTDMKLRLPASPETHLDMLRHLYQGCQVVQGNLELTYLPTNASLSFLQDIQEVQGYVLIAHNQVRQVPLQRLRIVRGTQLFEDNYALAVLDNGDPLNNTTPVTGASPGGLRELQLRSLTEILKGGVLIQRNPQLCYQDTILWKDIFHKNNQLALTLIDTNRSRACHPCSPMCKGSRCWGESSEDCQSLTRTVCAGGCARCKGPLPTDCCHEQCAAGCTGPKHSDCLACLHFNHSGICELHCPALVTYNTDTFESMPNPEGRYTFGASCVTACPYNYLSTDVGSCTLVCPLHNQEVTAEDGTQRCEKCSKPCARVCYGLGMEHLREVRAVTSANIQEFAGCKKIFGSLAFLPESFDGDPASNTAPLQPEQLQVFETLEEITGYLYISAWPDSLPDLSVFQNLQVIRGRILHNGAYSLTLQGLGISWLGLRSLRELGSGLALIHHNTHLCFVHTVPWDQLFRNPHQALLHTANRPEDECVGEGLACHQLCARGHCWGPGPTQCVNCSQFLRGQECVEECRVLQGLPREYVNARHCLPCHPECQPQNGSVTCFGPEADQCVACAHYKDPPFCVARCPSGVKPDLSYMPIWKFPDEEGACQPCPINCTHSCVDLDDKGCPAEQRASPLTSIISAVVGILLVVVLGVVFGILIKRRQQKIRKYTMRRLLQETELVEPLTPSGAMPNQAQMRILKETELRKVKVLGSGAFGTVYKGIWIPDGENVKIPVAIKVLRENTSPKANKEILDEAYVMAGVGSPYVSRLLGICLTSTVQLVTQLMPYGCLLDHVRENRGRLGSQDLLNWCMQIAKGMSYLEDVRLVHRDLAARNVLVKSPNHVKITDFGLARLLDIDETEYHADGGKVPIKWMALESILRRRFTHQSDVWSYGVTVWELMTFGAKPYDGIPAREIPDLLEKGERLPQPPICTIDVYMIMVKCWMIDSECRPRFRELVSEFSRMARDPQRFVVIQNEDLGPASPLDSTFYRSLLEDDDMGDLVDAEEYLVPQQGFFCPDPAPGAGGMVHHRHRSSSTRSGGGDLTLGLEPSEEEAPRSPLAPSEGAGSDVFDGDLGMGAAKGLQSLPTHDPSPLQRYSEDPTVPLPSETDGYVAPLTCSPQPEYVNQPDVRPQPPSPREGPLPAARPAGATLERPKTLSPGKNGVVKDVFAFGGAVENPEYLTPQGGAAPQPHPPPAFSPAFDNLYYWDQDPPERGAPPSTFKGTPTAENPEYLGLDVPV

On to `CCOC(=O)Cc1csc(NC(=O)CN(C)S(=O)(=O)c2ccc3c(c2)CCC(=O)N3)n1`, for which the viability in test [1] is 108%; in test [3] it was 108% (inactive); in test [4], 97.5% (inactive); in test [5], 100% (inactive); in test [6] (setting [9]), 93.7%; in test [6] (setting [10]), 100%. The Her2 level in test [2] was 109% (inactive). For the same compound, the differential viability (reversal) in test [6] (H69AR cells + 2 uM doxorubicin) was 6.38% (inactive). Also, the inhibition in test [7] is -4% (inactive); in test [8], 0.82% (inactive).
In the case of `O=C(OCN1C(=O)c2ccccc2C1=O)c1ccc2c(=O)n3c(nc2c1)CCC3`, the viability in test [1] is 109%; in test [3] it was 109% (inactive); in test [4], 112% (inactive); in test [5], 96.7% (inactive); in test [6] (setting [9]), 97.2%; in test [6] (setting [10]), 96.7%. For the same compound, the Her2 level in test [2] is 85.5% (inactive). The differential viability (reversal) in test [6] (H69AR cells + 2 uM doxorubicin) is -0.565% (inactive). Moreover, the values for the inhibition in test [7] and in test [8] were -4.73% (inactive) and 14.8% (inactive), respectively.
For `CC(C)c1ccc(S(=O)(=O)N2CCN(C(=O)c3cccc(F)c3)CC2)cc1`, the viability in test [1] is 106%; in test [3], 106% (inactive); in test [4], 92% (inactive); in test [5], 88.3% (inactive); in test [6] (setting [9]), 96.9%; in test [6] (setting [10]), 88.3%. Also, the Her2 level in test [2] was 104% (inactive). In addition, the differential viability (reversal) in test [6] (H69AR cells + 2 uM doxorubicin) is -8.65% (inactive). Also, the figures for the inhibition in test [7] and in test [8] were -5.73% (inactive) and 3.28% (inactive), respectively.
In the case of `CC(C)(C)NC(=O)NC(=O)COc1ccccc1C#N`, the viability in test [1] was 104%; in test [3] it was 104% (inactive); in test [4], 108% (inactive); in test [5], 106% (inactive); in test [6] (setting [9]), 80.7%; in test [6] (setting [10]) it was 106%. Further, the Her2 level in test [2] was 90.5% (inactive). For the same compound, in test [6] (H69AR cells + 2 uM doxorubicin), the differential viability (reversal) is 25.7% (inactive). In addition, the inhibition in test [7] is -6.49% (inactive); in test [8], -2.38% (inactive).
For the compound `O=C(c1ccc(Cl)cc1)C1CCN(C(=O)NC2CCCCC2)CC1`, the viability is 92% in test [1]; 92% (inactive) in test [3]; 101% (inactive) in test [4]; 101% (inactive) in test [5]; 87% in test [6] (setting [9]); 101% in test [6] (setting [10]). Moreover, the Her2 level in test [2] was 92% (inactive). Also, in test [6] (H69AR cells + 2 uM doxorubicin), the differential viability (reversal) was 14% (inactive). Besides, the inhibition in test [7] was -4.8% (inactive); in test [8] it was -7.26% (inactive).
As to `O=C(NCCO)c1cccc2c1C(=O)c1ccccc1-2`, the viability is 97.5% in test [1]; 97.5% (inactive) in test [3]; 98.4% (inactive) in test [4]; 101% (inactive) in test [5]; 85.8% in test [6] (setting [9]); 101% in test [6] (setting [10]). The Her2 level in test [2] was 95.5% (inactive). Besides, the differential viability (reversal) in test [6] (H69AR cells + 2 uM doxorubicin) is 15.4% (inactive). For the same compound, the inhibition was -6.4% (inactive) in test [7] and -1.48% (inactive) in test [8].
For the compound `O=C(OCCCCN1C(=O)c2ccccc2C1=O)c1n[nH]c2ccccc12`, the viability is 92.5% in test [1]; 92.5% (inactive) in test [3]; 76.4% (inactive) in test [4]; 101% (inactive) in test [5]; 94.9% in test [6] (setting [9]); 101% in test [6] (setting [10]). Also, in test [2], the Her2 level is 86% (inactive). Moreover, in test [6] (H69AR cells + 2 uM doxorubicin), the differential viability (reversal) is 6.39% (inactive). Also, the results for the inhibition in test [7] and in test [8] were -7.67% (inactive) and 4.29% (inactive), respectively.
As to `CC(=O)Nc1cccc(NC(=O)c2oc3ccccc3c2C)c1`, the viability in test [1] is 81.5%; in test [3], 81.5% (inactive); in test [4] it was 76.8% (inactive); in test [5], 68.9% (inactive); in test [6] (setting [9]), 81.3%; in test [6] (setting [10]), 68.9%. In addition, the Her2 level in test [2] was 92.5% (inactive). Besides, the differential viability (reversal) in test [6] (H69AR cells + 2 uM doxorubicin) was -12.4% (inactive). Besides, the inhibition is -4.8% (inactive) in test [7] and -1.43% (inactive) in test [8].
As to `Cc1c(NC2=NC3(CCCCC3)Cc3ccccc32)c(=O)n(-c2ccccc2)n1C`, the viability in test [1] was 79.5%; in test [3], 79.5% (inactive); in test [4], 95.5% (inactive); in test [5], 92.5% (inactive); in test [6] (setting [9]), 87.5%; in test [6] (setting [10]), 92.5%. Also, the Her2 level in test [2] was 108% (inactive). Moreover, in test [6] (H69AR cells + 2 uM doxorubicin), the differential viability (reversal) is 5.08% (inactive). The results for the inhibition in test [7] and in test [8] were -5.13% (inactive) and 2.67% (inactive), respectively.
For `CN(C(=O)c1ccccn1)c1nnc(-c2ccncc2)s1`, the viability in test [1] is 118%; in test [3], 118% (inactive); in test [4] it was 101% (inactive); in test [5], 108% (inactive); in test [6] (setting [9]), 92.8%; in test [6] (setting [10]) it was 108%. In test [2], the Her2 level was 92.5% (inactive). Moreover, in test [6] (H69AR cells + 2 uM doxorubicin), the differential viability (reversal) is 15.6% (inactive). Moreover, the inhibition in test [7] was -3.65% (inactive); in test [8], -5% (inactive).
Consider `CC(C)(C)n1nc2c(c1NC(=O)COc1ccc(Cl)cc1)CSC2`, for which the viability is 97.5% in test [1]; 97.5% (inactive) in test [3]; 80.5% (inactive) in test [4]; 91.4% (inactive) in test [5]; 102% in test [6] (setting [9]); 91.4% in test [6] (setting [10]). In test [2], the Her2 level is 79.5% (inactive). In test [6] (H69AR cells + 2 uM doxorubicin), the differential viability (reversal) is -10.3% (inactive). The inhibition is -5% (inactive) in test [7] and -0.16% (inactive) in test [8].
As for `COc1ccc2c(c1)CCc1c(C(=O)N3CCCc4ccccc43)noc1-2`, the viability in test [1] is 98%; in test [3] it was 98% (inactive); in test [4] it was 80.8% (inactive); in test [5], 81.1% (inactive); in test [6] (setting [9]), 78.1%; in test [6] (setting [10]) it was 81.1%. Also, in test [2], the Her2 level is 87% (inactive). For the same compound, the differential viability (reversal) in test [6] (H69AR cells + 2 uM doxorubicin) was 3% (inactive). Besides, the values for the inhibition in test [7] and in test [8] were -6.05% (inactive) and -8.91% (inactive), respectively.
Consider `Cc1ccc2c(c1)NC(=O)C(CC(=O)NC1CCCCC1C)O2` (stereo not given), for which the viability was 110% in test [1]; 110% (inactive) in test [3]; 103% (inactive) in test [4]; 97.1% (inactive) in test [5]; 101% in test [6] (setting [9]); 97.1% in test [6] (setting [10]). Besides, the Her2 level in test [2] is 86.5% (inactive). Also, in test [6] (H69AR cells + 2 uM doxorubicin), the differential viability (reversal) is -3.58% (inactive). For the same compound, the inhibition was -2.53% (inactive) in test [7] and -1.15% (inactive) in test [8].
Regarding `COc1ccc2cc(CN(CCO)C(=O)c3ccccc3F)c(=O)[nH]c2c1`, the viability is 106% in test [1]; 106% (inactive) in test [3]; 96.9% (inactive) in test [4]; 95.3% (inactive) in test [5]; 86.7% in test [6] (setting [9]); 95.3% in test [6] (setting [10]). The Her2 level in test [2] was 126% (inactive). Besides, the differential viability (reversal) in test [6] (H69AR cells + 2 uM doxorubicin) was 8.58% (inactive). For the same compound, the inhibition was 2.86% (inactive) in test [7] and -8.33% (inactive) in test [8].

The term viability denotes a read-out of living cells in per cent, often relative to untreated cells. As a reminder, the inhibition is the change of the read-out against control, counted positive when it falls.
